Screens: PubChem, Johns Hopkins Ion Channel Center
Sampled rows, rich in hits. Any-hit rate of the full collection: about 2.3%.
TRPC4 block: inhibitors of mouse TRPC4 channel | B-score at 10 µM | AID 2247 | HEK293 TRPC4beta/mu-opioid, DAMGO-evoked Fluo4 calcium flux; stronger effect = lower value | Q9QUQ5 | hit rate 0.39% among 300,000;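 active = B-score over 3 SD under the library average, no early fluorescence shift, positive overall ratio signal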
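material = TRPC4beta/mu-opioid receptor HEK293 cell line | probe or stimulus = sequential submaximal and maximal DAMGO stimulation | compound dosing = one concentration per compound | measured by = Fluo4 Ca2+ flux fluorescence | evaluation = integrated fluorescence ratio relative to baseline, converted to per-well B score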
TRPC4 agonist: opens the mouse TRPC4 cation channel; HEK293 TRPC4beta/mu-opioid, Fluo4 calcium fluorescence; stronger effect = higher value; AID 2237; B-score at 10 µM; Q9QUQ5; hit rate 0.49% among 310,000;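 active = B-score above 5 SD of library B-scores, and initial fluorescence ratio not above library mean plus 5 SD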;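 also: positive B-score marks a calcium rise read as TRPC4 activation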
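System: HEK293 cells stably co-expressing mouse TRPC4beta and mu-opioid receptor; Schedule: Fluo4 dye loading 45 min at room temperature, 110 s recording; Detection: Fluo4 fluorescence, kinetic; Evaluation: B-scored integrated calcium fluorescence ratio; Controls: buffer (low) and maximal DAMGO (high).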
TRPC6 inh: inhibitors of mouse TRPC6 channel | Q61143 | HEK293-TRPC6, membrane potential dye, ACh-evoked depolarization; stronger effect = lower value | B-score at 10 µM | hit rate 1.1% among 310,000;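 active = B-score under library mean minus 3 SD, initial fluorescence not abnormally high, positive integrated signal ratio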;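 also: B-score derived from integrated fluorescence ratio over the kinetic read; more negative B-score means stronger inhibition of depolarization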
Target sequence (Q61143 whole entry, looked up): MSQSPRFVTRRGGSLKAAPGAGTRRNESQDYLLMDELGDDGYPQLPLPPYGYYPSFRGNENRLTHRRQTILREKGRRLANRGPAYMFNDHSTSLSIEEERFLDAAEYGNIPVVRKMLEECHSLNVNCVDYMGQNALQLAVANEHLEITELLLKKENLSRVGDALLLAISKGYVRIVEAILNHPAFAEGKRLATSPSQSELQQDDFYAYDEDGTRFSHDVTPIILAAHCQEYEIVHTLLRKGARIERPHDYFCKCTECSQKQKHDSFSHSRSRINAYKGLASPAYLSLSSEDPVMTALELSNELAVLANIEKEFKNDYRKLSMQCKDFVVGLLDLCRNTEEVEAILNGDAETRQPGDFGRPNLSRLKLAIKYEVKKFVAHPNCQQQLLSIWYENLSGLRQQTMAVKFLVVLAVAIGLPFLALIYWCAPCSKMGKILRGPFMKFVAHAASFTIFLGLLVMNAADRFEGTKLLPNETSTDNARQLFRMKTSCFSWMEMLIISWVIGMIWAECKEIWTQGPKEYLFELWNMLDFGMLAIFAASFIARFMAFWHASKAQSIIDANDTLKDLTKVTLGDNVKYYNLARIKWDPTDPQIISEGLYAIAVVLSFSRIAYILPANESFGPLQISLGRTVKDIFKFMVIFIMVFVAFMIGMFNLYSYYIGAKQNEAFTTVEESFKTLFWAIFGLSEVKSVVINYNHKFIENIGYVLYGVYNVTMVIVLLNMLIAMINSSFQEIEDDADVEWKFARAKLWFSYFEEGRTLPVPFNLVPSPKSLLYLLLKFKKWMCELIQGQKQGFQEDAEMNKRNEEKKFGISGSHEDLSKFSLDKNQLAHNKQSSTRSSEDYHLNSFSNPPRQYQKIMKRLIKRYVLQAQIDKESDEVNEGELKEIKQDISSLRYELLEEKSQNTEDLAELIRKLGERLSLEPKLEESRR
TRPC6 act: activators of mouse TRPC6 channel; B-score at 10 µM; HEK293-TRPC6 membrane potential dye fluorescence; stronger effect = higher value; hit rate 0.13% among 310,000; Q61143;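 active = B-score of the integrated fluorescence ratio above library mean plus 3 SD, and starting fluorescence ratio within library mean plus 5 SD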;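 also: higher score means more depolarization so channel activation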
TRPC4 potent: allosterically enhances the mouse TRPC4 cation channel. B-score at 10 µM. HEK293 TRPC4beta/mu-opioid, DAMGO EC20, Fluo-4 Ca2+ flux; stronger effect = higher value. Q9QUQ5. AID 2227. hit rate 0.42% among 310,000;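 active = B-score of calcium response area above 5 SD of library B-scores, with initial fluorescence ratio within 5 SD of library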;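 also: B-score of integrated fluorescence ratio over time as area under calcium response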
TRPC4 spec 2: mouse TRPC4 off-target activity of TRPC6 inhibitors, second screen. shares compounds with TRPC6 inh. HEK293 TRPC4/MOR, membrane potential dye fluorescence; channel activated by saturating DAMGO dose. hit rate 42% among 920. AID 2776. inhibition, % at 10 µM;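 active = compounds whose fluorescence signal differed from control wells by over 3 SD, either direction, in both duplicate plates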
TRPC4 spec: tests whether TRPC6 inhibitors also affect mouse TRPC4 | shares compounds with TRPC6 inh | HEK293 TRPC4/mu-opioid, membrane potential fluorescence | activity change, negative = inhibition, % at 10 µM | hit rate 61% among 920;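 active = rise or fall in signal beyond 3 SD of buffer-only wells in both replicate plates, either sign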;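 also: integrated kinetic ratio of fluorescence range over baseline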
HEK293 MPD ctr 2-1: parental HEK293 nonspecific activity of TRPC6 inhibitors, second screen. shares compounds with TRPC6 inh. parental HEK293 membrane potential dye fluorescence; maximal acetylcholine challenge after compound addition. signal change vs control, % at 10 µM. hit rate 31% among 920. AID 2779;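 active = membrane potential signal moving either way by over 3 SD of the maximum-effect control, in both duplicate plates, meaning non-specific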
HEK293 MPD ctr-1: parental HEK293 nonspecific activity of TRPC6 inhibitors; hit rate 60% among 920; shares compounds with TRPC6 inh; AID 2780; parental HEK293 membrane potential dye fluorescence; membrane potential signal change, % at 10 µM;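 active = membrane potential signal shifting up or down by more than 3 SD of buffer-only wells, on both duplicate plates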
HEK293 MPD ctr-2: parental HEK293 nonspecific activity of TRPC6 modulators. shares compounds with TRPC6 inh. membrane potential dye fluorescence. membrane potential signal change, % at 10 µM. hit rate 51% among 2,400. AID 488924;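 active = membrane potential signal moves up or down beyond 5 SD from buffer-only wells, on both duplicate plates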
HEK293 MPD ctr 2-2: second check of TRPC6 modulator effects in parental HEK293 cells; shares compounds with TRPC6 inh; membrane potential dye fluorescence; after compound, maximal acetylcholine stimulation; inhibition, % at 10 µM; hit rate 14% among 2,400;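 active = membrane potential signal drops by more than 5 SD from the mean control signal, in both duplicate plates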;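 also: plate controls were acetylcholine ECmax control wells for no effect and buffer only wells for full effect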
TRPC4 ctr mod: tests whether TRPC6 modulators also affect mouse TRPC4 | HEK293 TRPC4/mu-opioid, membrane potential fluorescence | AID 488927 | shares compounds with TRPC6 inh | percent change from control (negative = decrease, positive = increase), % at 10 µM | hit rate 69% among 2,400;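 active = membrane potential signal moved up or down beyond 5 SD of buffer control wells, in both duplicate plates, actives on both sides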;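 also: plate controls were assay buffer wells for no effect and DAMGO maximal-effect wells for full effect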
TRPC4 ctr inh 2: second selectivity test of TRPC6 modulators against mouse TRPC4. shares compounds with TRPC6 inh. HEK293 TRPC4/mu-opioid, membrane potential dye fluorescence; stimulated with maximal-effect DAMGO. inhibition, % at 10 µM. hit rate 55% among 2,400. AID 488928;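 active = drop in membrane potential signal beyond 5 SD of the control wells in both duplicate plates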;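 also: TRPC4 counter screen for TRPC6 hits run under conditions tuned for TRPC6 not TRPC4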
TRPC6 inh conf: mouse TRPC6 inhibitor confirmation; shares compounds with TRPC6 inh; HEK293-TRPC6, membrane potential dye, ACh-evoked depolarization; inhibition, % at 10 µM; hit rate 43% among 3,300; AID 488960;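 active = fluorescence ratio falls more than 5 SD below the full-stimulation control mean, in both duplicate runs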;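 also: integrated fluorescence ratio of peak minus minimum over baseline after agonist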
TRPC6 act conf: mouse TRPC6 activator confirmation. HEK293-TRPC6 membrane potential dye fluorescence, FDSS. shares compounds with TRPC6 inh. activation, % at 10 µM. hit rate 11% among 2,800;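 active = ratio signal rise beyond 5 SD above unstimulated control wells' mean, seen in both duplicate runs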;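 also: plate controls were buffer EC0 wells for no effect and acetylcholine ECmax response for full effect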
* = called active by the depositor; i = inactive; . = no result given.

SMILES	TRPC4 block	TRPC4 agonist	TRPC6 inh	TRPC6 act	TRPC4 potent	HEK293 MPD ctr-2	HEK293 MPD ctr 2-2	TRPC4 ctr mod	TRPC4 ctr inh 2	TRPC6 inh conf	TRPC6 act conf	others
N=c1c(C(=O)NCc2ccco2)cc2c(=O)n3ccccc3nc2n1Cc1ccccc1	i	i	-7.1*	i	i	i	i	-40%*	46%*	i	i
COc1ccc(C)c2sc(N(CCCN(C)C)C(=O)c3ccc4c(c3)OCCO4)nc12	i	i	-6.9*	i	i	.	.	.	.	52%*	i	TRPC4 spec 2=47%*;TRPC4 spec=i;HEK293 MPD ctr 2-1=i;HEK293 MPD ctr-1=i
c1ccc(Oc2cccc(OCCCCN3CCCC3)c2)cc1	i	i	-8.6*	i	i	.	.	.	.	i	.	TRPC4 spec 2=i;TRPC4 spec=5.8%*;HEK293 MPD ctr 2-1=262%*;HEK293 MPD ctr-1=5.1%*
CCCCOc1ccc(-c2cc(C(F)(F)F)c(C#N)c(SCC(=O)O)n2)cc1	i	i	i	i	i	.	.	.	.	.	.
CC(C)c1ccc(NC2CCCN(C(=O)c3cnc4ccccn4c3=O)C2)cc1 (stereo not drawn)	i	i	-7*	i	i	.	.	.	.	i	i	TRPC4 spec 2=i;TRPC4 spec=i;HEK293 MPD ctr 2-1=i;HEK293 MPD ctr-1=i
CCN1CCc2c(C#N)c(NCc3ccccc3)nc(N(CC)CC)c2C1	i	i	-7.2*	i	i	.	.	.	.	i	i	TRPC4 spec 2=66%*;TRPC4 spec=-10%*;HEK293 MPD ctr 2-1=i;HEK293 MPD ctr-1=i
CCN(CC)c1ccc(/C=N/Nc2nc3ccccc3[nH]2)c(O)c1	i	i	-5.9*	i	i	i	i	-29%*	71%*	i	i
c1cnc2c(C3NCCc4c3[nH]c3ccccc43)cccc2c1 (stereo not drawn)	i	i	-6.6*	i	i	i	i	i	72%*	50%*	i
CN(C)CCCn1c(NC(=O)C2CCCCC2)nc2ccccc21	i	i	i	i	i	.	.	.	.	.	.
CCCCOc1ccc(CSC(=N)N)cc1Cl	i	i	-6.7*	i	i	.	.	.	.	i	i	TRPC4 spec 2=70%*;TRPC4 spec=i;HEK293 MPD ctr 2-1=266%*;HEK293 MPD ctr-1=2.0%*
CCOC(=O)Nc1ccc2c(c1)N(CCCN(C)C)c1ccccc1CC2	i	i	-7.8*	i	i	.	.	.	.	51%*	i	TRPC4 spec 2=i;TRPC4 spec=i;HEK293 MPD ctr 2-1=i;HEK293 MPD ctr-1=i
CN(Cc1ccccc1)C(=O)C1CCN(S(=O)(=O)c2cccc3nsnc23)CC1	i	i	i	i	i	.	.	.	.	.	.
Cc1cc(N2CCN(S(=O)(=O)c3ccccc3)CC2)c2ccccc2n1	i	i	-8.9*	i	i	-187%*	i	-31%*	68%*	48%*	i
COc1ccc2cc3[n+](cc2c1OC)CCc1cc2c(cc1-3)OCO2	i	i	-5.2*	i	i	i	110%*	i	i	i	i
COc1ccc(C2Nc3cccc4cccc(c34)N2)cc1	i	i	-5*	i	i	i	i	-16%*	45%*	i	i
O=C(CSc1ncccn1)N1CCN(C(=O)CSc2ncccn2)CC1	i	i	i	i	i	.	.	.	.	.	.
CC(=O)c1ccc(S(=O)(=O)NC2CC(=O)N(c3ccc(C)c(C)c3)C2)cc1 (stereo not drawn)	i	i	i	i	i	.	.	.	.	.	.
Cc1ccc(NCC(O)C(O)C(O)CO)c(N=Nc2ccccc2)c1C (stereo not drawn)	i	i	i	i	i	.	.	.	.	.	.
CC(C)Cc1csc(NC(=O)c2ccccc2Cl)c1C(=O)O	i	i	i	i	i	.	.	.	.	.	.
CN(c1cccc(NS(=O)(=O)c2cccs2)c1)S(C)(=O)=O	i	i	-6.1*	i	i	i	i	i	i	i	i
Cc1cccc(OCC(O)Cn2c(=N)n(Cc3ccccc3)c3ccccc32)c1 (stereo not drawn)	i	55*	-5.7*	i	i	145%*	i	68%*	112%*	50%*	.
S=C(NCCN1CCOCC1)N1CCN(c2cccc(Cl)c2)CC1	i	i	i	i	i	.	.	.	.	.	.
O=C(Nc1ccccc1C(=O)Nc1nnc(C(F)(F)F)s1)c1ccccc1	i	i	-7*	i	i	.	.	.	.	84%*	i	TRPC4 spec 2=i;TRPC4 spec=16%*;HEK293 MPD ctr 2-1=i;HEK293 MPD ctr-1=11%*
CC1CCCC(C)N1CC(O)Cn1c2ccccc2c2ccccc21 (stereo not drawn)	i	i	i	i	i	.	.	.	.	.	.
Cc1cc(C)n2nc(-c3ccc(Cl)cc3)cc2n1	i	i	i	i	i	.	.	.	.	.	.
O=C(O)CCC(=O)Nc1ccc(C(=O)OCC(=O)c2ccc(Cl)cc2Cl)cc1	i	i	i	i	i	.	.	.	.	.	.
Cc1nnc2ccc(-c3cccc(NC(=O)c4ccc(Cl)nc4)c3)nn12	i	i	-5.8*	i	i	i	i	-16%*	37%*	48%*	i
CC(C)(C)c1ccc(S(=O)(=O)N2CC(C(=O)O)Oc3ccc(Cl)cc32)cc1 (stereo not drawn)	i	i	i	i	i	.	.	.	.	.	.
CCc1ccc(N(CC(=O)N2CCN(Cc3ccccc3)CC2)S(C)(=O)=O)cc1	i	i	i	i	i	.	.	.	.	.	.
C(#Cc1ccccc1)C[N+]1(CC#Cc2cccc3ccccc23)CCOCC1	i	i	-5*	i	i	-78%*	i	-16%*	i	i	i
